Experiments:
Format in all cases: functional
Amaranthus retroflexus [1] = experiment: Herbicidal activity against Amaranthus retroflexus assessed as inhibition in green house at 1500 g/ha pre-emergence treatment measured after 15 days; conditions: 360 h
Outline: (§1)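 Greenhouse pot test. Two replicates per treatment. Control was the same amount of water, N,N-dimethylformamide and Tween 20. Fresh weights were taken 15 days after treatment, and percentage inhibition was calculated relative to controls.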

[2] = tested on: Brassica rapa subsp. oleifera; experiment: Herbicidal activity against Brassica rapa subsp. oleifera assessed as inhibition in green house at 1500 g/ha post-emergence treatment measured after 15 days; conditions: 360 h; outline: as §1
[3] = tested on: Brassica rapa subsp. oleifera; experiment: Herbicidal activity against Brassica rapa subsp. oleifera assessed as inhibition in green house at 1500 g/ha pre-emergence treatment measured after 15 days; conditions: 360 h; outline: as §1
Echinochloa crus-galli [4] = experiment: Herbicidal activity against Echinochloa crus-galli (barnyard grass) assessed as inhibition of seedling growth at 10 ug/ml at 28 +/- 1 degC measured after 65 hr by cup test
Digitaria sanguinalis [5] = experiment: Herbicidal activity against Digitaria sanguinalis (hairy crabgrass) assessed as inhibition in green house at 750 g/ha pre-emergence treatment measured after 15 days; conditions: 360 h; outline: as §1
[6] = tested on: Brassica rapa subsp. oleifera; experiment: Herbicidal activity against Brassica rapa subsp. oleifera assessed as inhibition of root growth at 10 ug/ml at 28 +/- 1 degC measured after 65 hr by root test
Outline: (§2)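 Rape seeds were presoaked 4 h in distilled water. About 15 seeds were placed per 6-cm Petri plate on filter paper pre-wetted with 2 mL inhibitor solution. Plates germinated in the dark for 65 h at 28 ± 1 °C. Root length of 10 roots per plate was measured and averaged. Result expressed as percentage inhibition.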

Echinochloa crus-galli [7] = experiment: Herbicidal activity against Echinochloa crus-galli (barnyard grass) assessed as inhibition in green house at 375 g/ha pre-emergence treatment measured after 15 days; conditions: 360 h; outline: as §1
Digitaria sanguinalis [8] = experiment: Herbicidal activity against Digitaria sanguinalis (hairy crabgrass) assessed as inhibition in green house at 375 g/ha pre-emergence treatment measured after 15 days; conditions: 360 h; outline: as §1
Echinochloa crus-galli [9] = experiment: Herbicidal activity against Echinochloa crus-galli (barnyard grass) assessed as inhibition in green house at 750 g/ha pre-emergence treatment measured after 15 days; conditions: 360 h; outline: as §1
Echinochloa crus-galli [10] = experiment: Herbicidal activity against Echinochloa crus-galli (barnyard grass) assessed as inhibition in green house at 1500 g/ha post-emergence treatment measured after 15 days; conditions: 360 h; outline: as §1
Echinochloa crus-galli [11] = experiment: Herbicidal activity against Echinochloa crus-galli (barnyard grass) assessed as inhibition in green house at 1500 g/ha pre-emergence treatment measured after 15 days; conditions: 360 h; outline: as §1
[12] = tested on: Brassica rapa subsp. oleifera; experiment: Herbicidal activity against Brassica rapa subsp. oleifera assessed as inhibition of root growth at 100 ug/ml at 28 +/- 1 degC measured after 65 hr by root test; outline: as §2
Amaranthus retroflexus [13] = experiment: Herbicidal activity against Amaranthus retroflexus assessed as inhibition in green house at 1500 g/ha post-emergence treatment measured after 15 days; conditions: 360 h; outline: as §1
Echinochloa crus-galli [14] = experiment: Herbicidal activity against Echinochloa crus-galli (barnyard grass) assessed as inhibition of seedling growth at 100 ug/ml at 28 +/- 1 degC measured after 65 hr by cup test
Digitaria sanguinalis [15] = experiment: Herbicidal activity against Digitaria sanguinalis (hairy crabgrass) assessed as inhibition in green house at 187.5 g/ha pre-emergence treatment measured after 15 days; conditions: 360 h; outline: as §1
Echinochloa crus-galli [16] = experiment: Herbicidal activity against Echinochloa crus-galli (barnyard grass) assessed as inhibition in green house at 187.5 g/ha pre-emergence treatment measured after 15 days; conditions: 360 h; outline: as §1
Digitaria sanguinalis [17] = experiment: Herbicidal activity against Digitaria sanguinalis (hairy crabgrass) assessed as inhibition in green house at 93.75 g/ha pre-emergence treatment measured after 15 days; conditions: 360 h; outline: as §1
Digitaria sanguinalis [18] = experiment: Herbicidal activity against Digitaria sanguinalis (hairy crabgrass) assessed as inhibition in green house at 1500 g/ha pre-emergence treatment measured after 15 days; conditions: 360 h; outline: as §1
Digitaria sanguinalis [19] = experiment: Herbicidal activity against Digitaria sanguinalis (hairy crabgrass) assessed as inhibition in green house at 1500 g/ha post-emergence treatment measured after 15 days; conditions: 360 h; outline: as §1
Echinochloa crus-galli [20] = experiment: Herbicidal activity against Echinochloa crus-galli (barnyard grass) assessed as inhibition in green house at 93.75 g/ha pre-emergence treatment measured after 15 days; conditions: 360 h; outline: as §1

## Cc1ccccc1/C(O)=C1\C(=O)CN(C(C)C)C1=O
Amaranthus retroflexus [1]
  inhibition at 1500 g/ha: 50%
[2]
  inhibition at 1500 g/ha: 44%
[3]
  inhibition at 1500 g/ha: 0%
Echinochloa crus-galli [4]
  inhibition at 10 µg/mL: 77%
Digitaria sanguinalis [5]
  inhibition at 750 g/ha: 66%
[6]
  inhibition at 10 µg/mL: 15%
Echinochloa crus-galli [7]
  inhibition at 375 g/ha: 43%
Digitaria sanguinalis [8]
  inhibition at 375 g/ha: 30%
Echinochloa crus-galli [9]
  inhibition at 750 g/ha: 68%
Echinochloa crus-galli [10]
  inhibition at 1500 g/ha: 76%
Echinochloa crus-galli [11]
  inhibition at 1500 g/ha: 84%
[12]
  inhibition at 100 µg/mL: 62%
Amaranthus retroflexus [13]
  inhibition at 1500 g/ha: 0%
Echinochloa crus-galli [14]
  inhibition at 100 µg/mL: 77%

## COc1ccc(/C(O)=C2\C(=O)CN(C(C)(C)C)C2=O)cc1
Amaranthus retroflexus [1]
  inhibition at 1500 g/ha: 23%
[2]
  inhibition at 1500 g/ha: 0%
[3]
  inhibition at 1500 g/ha: 21%
Echinochloa crus-galli [4]
  inhibition at 10 µg/mL: 79%
Digitaria sanguinalis [5]
  inhibition at 750 g/ha: 58%
[6]
  inhibition at 10 µg/mL: 5%
Echinochloa crus-galli [7]
  inhibition at 375 g/ha: 0%
Digitaria sanguinalis [8]
  inhibition at 375 g/ha: 8%
Echinochloa crus-galli [9]
  inhibition at 750 g/ha: 73%
Echinochloa crus-galli [10]
  inhibition at 1500 g/ha: 66%
Echinochloa crus-galli [11]
  inhibition at 1500 g/ha: 93%
[12]
  inhibition at 100 µg/mL: 78%
Amaranthus retroflexus [13]
  inhibition at 1500 g/ha: 0%
Echinochloa crus-galli [14]
  inhibition at 100 µg/mL: 80%

## CCOc1ccc(/C(O)=C2\C(=O)CN(C(C)C)C2=O)cc1
Amaranthus retroflexus [1]
  inhibition at 1500 g/ha: 0%
[2]
  inhibition at 1500 g/ha: 0%
[3]
  inhibition at 1500 g/ha: 0%
Echinochloa crus-galli [4]
  inhibition at 10 µg/mL: 79%
Digitaria sanguinalis [15]
  inhibition at 187.5 g/ha: 84%
Digitaria sanguinalis [5]
  inhibition at 750 g/ha: 96%
[6]
  inhibition at 10 µg/mL: 8%
Echinochloa crus-galli [7]
  inhibition at 375 g/ha: 94%
Digitaria sanguinalis [8]
  inhibition at 375 g/ha: 94%
Echinochloa crus-galli [16]
  inhibition at 187.5 g/ha: 52%
Echinochloa crus-galli [9]
  inhibition at 750 g/ha: 98%
Digitaria sanguinalis [17]
  inhibition at 93.75 g/ha: 22%
Echinochloa crus-galli [10]
  inhibition at 1500 g/ha: 19%
Echinochloa crus-galli [11]
  inhibition at 1500 g/ha: 100%
Digitaria sanguinalis [18]
  inhibition at 1500 g/ha: 98%
[12]
  inhibition at 100 µg/mL: 82%
Digitaria sanguinalis [19]
  inhibition at 1500 g/ha: 0%
Amaranthus retroflexus [13]
  inhibition at 1500 g/ha: 0%
Echinochloa crus-galli [20]
  inhibition at 93.75 g/ha: 8%
Echinochloa crus-galli [14]
  inhibition at 100 µg/mL: 80%

## COc1ccc(/C(O)=C2\C(=O)CN(C(C)C)C2=O)c(OC)c1
Echinochloa crus-galli [4]
  inhibition at 10 µg/mL: 78%
Digitaria sanguinalis [15]
  inhibition at 187.5 g/ha: 68%
Digitaria sanguinalis [5]
  inhibition at 750 g/ha: 93%
[6]
  inhibition at 10 µg/mL: 27%
Echinochloa crus-galli [7]
  inhibition at 375 g/ha: 100%
Digitaria sanguinalis [8]
  inhibition at 375 g/ha: 77%
Echinochloa crus-galli [16]
  inhibition at 187.5 g/ha: 93%
Echinochloa crus-galli [9]
  inhibition at 750 g/ha: 100%
Digitaria sanguinalis [17]
  inhibition at 93.75 g/ha: 0%
[12]
  inhibition at 100 µg/mL: 69%
Echinochloa crus-galli [20]
  inhibition at 93.75 g/ha: 34%
Echinochloa crus-galli [14]
  inhibition at 100 µg/mL: 80%

## COc1ccc(/C(O)=C2\C(=O)CN(C3CC3)C2=O)cc1
Amaranthus retroflexus [1]
  inhibition at 1500 g/ha: 0%
[2]
  inhibition at 1500 g/ha: 0%
[3]
  inhibition at 1500 g/ha: 0%
Echinochloa crus-galli [4]
  inhibition at 10 µg/mL: 62%
Digitaria sanguinalis [5]
  inhibition at 750 g/ha: 73%
[6]
  inhibition at 10 µg/mL: 35%
Echinochloa crus-galli [7]
  inhibition at 375 g/ha: 7%
Digitaria sanguinalis [8]
  inhibition at 375 g/ha: 69%
Echinochloa crus-galli [9]
  inhibition at 750 g/ha: 69%
Echinochloa crus-galli [10]
  inhibition at 1500 g/ha: 0%
Echinochloa crus-galli [11]
  inhibition at 1500 g/ha: 81%
Digitaria sanguinalis [18]
  inhibition at 1500 g/ha: 57%
[12]
  inhibition at 100 µg/mL: 70%
Digitaria sanguinalis [19]
  inhibition at 1500 g/ha: 0%
Amaranthus retroflexus [13]
  inhibition at 1500 g/ha: 0%
Echinochloa crus-galli [14]
  inhibition at 100 µg/mL: 66%

## CCOc1ccc(/C(O)=C2\C(=O)CN(C3CC3)C2=O)cc1
Amaranthus retroflexus [1]
  inhibition at 1500 g/ha: 0%
[2]
  inhibition at 1500 g/ha: 0%
[3]
  inhibition at 1500 g/ha: 6%
Echinochloa crus-galli [4]
  inhibition at 10 µg/mL: 78%
Digitaria sanguinalis [15]
  inhibition at 187.5 g/ha: 18%
Digitaria sanguinalis [5]
  inhibition at 750 g/ha: 77%
[6]
  inhibition at 10 µg/mL: 0%
Echinochloa crus-galli [7]
  inhibition at 375 g/ha: 13%
Digitaria sanguinalis [8]
  inhibition at 375 g/ha: 33%
Echinochloa crus-galli [16]
  inhibition at 187.5 g/ha: 0%
Echinochloa crus-galli [9]
  inhibition at 750 g/ha: 99%
Echinochloa crus-galli [10]
  inhibition at 1500 g/ha: 0%
Echinochloa crus-galli [11]
  inhibition at 1500 g/ha: 100%
Digitaria sanguinalis [18]
  inhibition at 1500 g/ha: 42%
[12]
  inhibition at 100 µg/mL: 47%
Digitaria sanguinalis [19]
  inhibition at 1500 g/ha: 6%
Amaranthus retroflexus [13]
  inhibition at 1500 g/ha: 13%
Echinochloa crus-galli [14]
  inhibition at 100 µg/mL: 79%

## O=C1CN(C2CC2)C(=O)/C1=C(\O)c1cccc(Oc2ccccc2)c1
Amaranthus retroflexus [1]
  inhibition at 1500 g/ha: 0%
[2]
  inhibition at 1500 g/ha: 3%
[3]
  inhibition at 1500 g/ha: 0%
Echinochloa crus-galli [4]
  inhibition at 10 µg/mL: 58%
[6]
  inhibition at 10 µg/mL: 28%
Echinochloa crus-galli [10]
  inhibition at 1500 g/ha: 15%
Echinochloa crus-galli [11]
  inhibition at 1500 g/ha: 0%
Digitaria sanguinalis [18]
  inhibition at 1500 g/ha: 0%
[12]
  inhibition at 100 µg/mL: 80%
Digitaria sanguinalis [19]
  inhibition at 1500 g/ha: 10%
Amaranthus retroflexus [13]
  inhibition at 1500 g/ha: 9%
Echinochloa crus-galli [14]
  inhibition at 100 µg/mL: 66%

## CC(C)N1CC(=O)/C(=C(/O)c2cccc(Oc3ccccc3)c2)C1=O
Amaranthus retroflexus [1]
  inhibition at 1500 g/ha: 0%
[2]
  inhibition at 1500 g/ha: 0%
[3]
  inhibition at 1500 g/ha: 0%
Echinochloa crus-galli [4]
  inhibition at 10 µg/mL: 57%
[6]
  inhibition at 10 µg/mL: 0%
Echinochloa crus-galli [10]
  inhibition at 1500 g/ha: 0%
Echinochloa crus-galli [11]
  inhibition at 1500 g/ha: 0%
Digitaria sanguinalis [18]
  inhibition at 1500 g/ha: 0%
[12]
  inhibition at 100 µg/mL: 81%
Digitaria sanguinalis [19]
  inhibition at 1500 g/ha: 0%
Amaranthus retroflexus [13]
  inhibition at 1500 g/ha: 9%
Echinochloa crus-galli [14]
  inhibition at 100 µg/mL: 67%

## COc1ccc(/C(O)=C2\C(=O)CN(C3CC3)C2=O)cc1OC
Amaranthus retroflexus [1]
  inhibition at 1500 g/ha: 0%
[2]
  inhibition at 1500 g/ha: 0%
[3]
  inhibition at 1500 g/ha: 0%
Echinochloa crus-galli [4]
  inhibition at 10 µg/mL: 0%
[6]
  inhibition at 10 µg/mL: 69%
Echinochloa crus-galli [10]
  inhibition at 1500 g/ha: 3%
Echinochloa crus-galli [11]
  inhibition at 1500 g/ha: 0%
Digitaria sanguinalis [18]
  inhibition at 1500 g/ha: 11%
[12]
  inhibition at 100 µg/mL: 72%
Digitaria sanguinalis [19]
  inhibition at 1500 g/ha: 0%
Amaranthus retroflexus [13]
  inhibition at 1500 g/ha: 0%
Echinochloa crus-galli [14]
  inhibition at 100 µg/mL: 65%

## CS(=O)(=O)c1ccc(C(=O)C2C(=O)CCCC2=O)c(Cl)c1 [SULCOTRIONE]
Digitaria sanguinalis [15]
  inhibition at 187.5 g/ha: 100%
Digitaria sanguinalis [5]
  inhibition at 750 g/ha: 100%
Echinochloa crus-galli [7]
  inhibition at 375 g/ha: 100%
Digitaria sanguinalis [8]
  inhibition at 375 g/ha: 100%
Echinochloa crus-galli [16]
  inhibition at 187.5 g/ha: 93%
Echinochloa crus-galli [9]
  inhibition at 750 g/ha: 100%
Digitaria sanguinalis [17]
  inhibition at 93.75 g/ha: 100%
Echinochloa crus-galli [20]
  inhibition at 93.75 g/ha: 70%

From ChEMBL document CHEMBL3045615, “Synthesis and herbicidal evaluation of novel 3-[(alpha-hydroxy-substituted)benzylidene]pyrrolidine-2,4-diones” (J Agric Food Chem, 2005)
